Drawing on ChEMBL document CHEMBL1121599, “Synthesis and analgesic activity of some 5-(4-hydroxyphenyl)-2-azabicyclo[3.2.1]octanes” (J Med Chem, 1980), this text covers ED50 and IC50 for 7 compounds.

A value given as a limit tells only on which side of the number the result lay.

In experiment [1] the test system is Mus musculus. Description: Tested in vivo for the analgesic activity by measuring the inhibition of phenyl-p-quinone- induced writhing (PQW) in mice upon subcutaneous administration; 7.2-21.9. The following applies: sc. Type of experiment: functional. In a few lines: (§1)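 Compounds were given as racemic hydrobromide salts. The vehicle, also used as the control in both the tail-flick and the phenylquinone writhing tests, was distilled water with a few drops of Tween 80.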
For orientation: An intraperitoneal irritant provokes the stretching counted in writhing tests.

For a further experiment, the target named is Opioid receptor (Rattus norvegicus, UniProt P33533+P34975+P33535). Description: Tested for In vitro binding constant for Opioid receptors by measuring the inhibition of stereospecific binding of [3H]naloxone in rat brain homogenates. It counts as tissue-based.
The test system of experiment [2] is Mus musculus. In words: Tested in vivo for the analgesic activity by measuring the delay in response to noxious heat stimuli (D'Amour-Smith tail-flick method) in mice upon subcutaneous administration. It counts as functional. The note with it: sc. The essentials:
as §1

The subject of experiment [3] is Mus musculus. Description: Tested in vivo for the analgesic activity by measuring the inhibition of phenyl-p-quinone- induced writhing (PQW) in mice upon subcutaneous administration; 0.20-0.36. The note with it: sc. Type of experiment: functional. The essentials:
as §1

Experiment [4] deals with Mus musculus. In words: Tested in vivo for the analgesic activity by measuring the inhibition of phenyl-p-quinone- induced writhing (PQW) in mice upon subcutaneous administration; 3.2-4.4. It counts as functional. The note with it: sc. The essentials:
as §1

Experiment [5] concerns Mus musculus. In words: Tested in vivo for the analgesic activity by measuring the inhibition of phenyl-p-quinone- induced writhing (PQW) in mice upon subcutaneous administration; 2.6-3.4. Type of experiment: functional. The note with it: sc. The essentials: as §1
Experiment [6] has as its system Mus musculus. In words: Tested in vivo for the analgesic activity by measuring the inhibition of phenyl-p-quinone- induced writhing (PQW) in mice upon subcutaneous administration; 2.2-2.7. The following applies: sc. Type of experiment: functional. The essentials:
as §1

For experiment [7], the system named is Mus musculus. Description: Tested in vivo for the analgesic activity by measuring the delay in response to noxious heat stimuli (D'Amour-Smith tail-flick method) in mice upon subcutaneous administration; 7.4-24.4. It counts as functional. The following applies: sc. The essentials:
as §1
In general terms: Thermal pain tests record how soon the animal reacts.

The subject of experiment [8] is Mus musculus. In words: Tested in vivo for the analgesic activity by measuring the inhibition of phenyl-p-quinone- induced writhing (PQW) in mice upon subcutaneous administration; 2.1-2.9. The following applies: sc. Type of experiment: functional. The essentials:
as §1

Experiment [9] is filed under the species Mus musculus. Description: animal or person. The note with it: sc.

As a reminder, the ED50 is the midpoint of the dose-response relation. As a reminder, the IC50 is the midpoint of a concentration-inhibition curve.

As to `CN1CCC2(c3ccc(O)cc3)CCC1C2` (stereo not drawn), the median effective dose (ED50) is 10.8 mg/kg in the experiment on Mus musculus [1] and > 25 mg/kg in the experiment on Mus musculus [2]. The same compound registered an IC50 on Opioid receptor of 7290 nM.
With `O=C(CCCN1CCC2(c3ccc(O)cc3)CCC1C2)c1ccc(F)cc1` (stereo not drawn), the ED50 in the experiment with Mus musculus [3] is 0.27 mg/kg; in the experiment on Mus musculus [2] it was > 25 mg/kg. In addition, the IC50 at Opioid receptor came to 268 nM.
`CCCN1CCC2(c3ccc(O)cc3)CCC1C2` (stereo not drawn) had a half-maximal inhibitory concentration (IC50) on Opioid receptor of 6980 nM. The median effective dose (ED50) was 3.7 mg/kg in the experiment with Mus musculus [4] and > 25 mg/kg with Mus musculus [2].
Regarding `Oc1ccc(C23CCC(C2)N(CC2CC2)CC3)cc1` (stereo not drawn), the 50% inhibitory concentration (IC50) at Opioid receptor turned out to be 2780 nM. The ED50 with Mus musculus [2] is > 25 mg/kg; in the experiment on Mus musculus [5], 3 mg/kg.
The compound `Oc1ccc(C23CCC(C2)N(CCc2ccccc2)CC3)cc1` (stereo not drawn) registered an IC50 at Opioid receptor of 340 nM. Further, the ED50 was > 25 mg/kg in the experiment with Mus musculus [2] and 2.5 mg/kg in the experiment on Mus musculus [6].
As to `CC(C)=CCN1CC[C@]2(C)c3cc(O)ccc3C[C@H]1[C@H]2C` [(+)-PENTAZOCINE], the results for the median effective dose (ED50) in the experiment on Mus musculus [7] and with Mus musculus [8] were 14.6 mg/kg and 2.4 mg/kg, respectively.
In the experiment filed under Mus musculus [9], `CN1CC[C@]23c4c5ccc(O)c4O[C@H]2[C@@H](O)C=C[C@H]3[C@H]1C5` [MORPHINE] showed an ED50 of 0.68 mg/kg.
